Measured values taken from ChEMBL document CHEMBL3817726, “Chemically Diverse Group I p21-Activated Kinase (PAK) Inhibitors Impart Acute Cardiovascular Toxicity with a Narrow Therapeutic Window” (J Med Chem, 2016).
Values after ≈ are worked out from the molar mass of the structure shown. Each block holds one compound with its values, some of them ahead of it.

Key:
[1] = Cmax associated with acute adverse effect in rat; assay type: ADME, organism-based; conditions: in vivo
[2] = species on record: Rattus norvegicus; assay: fCmax associated with acute adverse effect in rat; assay type: ADME, organism-based; conditions: in vivo
[3] = species on record: Rattus norvegicus; assay: Toxicity in rat assessed as slow blood flow; assay type: organism-based; conditions: in vivo
[4] = species on record: Rattus norvegicus; assay: Toxicity in rat assessed as darkened blood; assay type: organism-based; conditions: in vivo
[5] = species on record: Rattus norvegicus; assay: Toxicity in rat assessed as hypoactivity; assay type: organism-based; conditions: in vivo
[6] = species on record: Rattus norvegicus; assay: Toxicity in rat assessed as hunched posture; assay type: organism-based; conditions: in vivo
[7] = test system: Mus musculus; assay: Toxicity in mouse assessed as slow blood flow at 60 to 80 mg/kg, po; assay type: organism-based; conditions: in vivo
[8] = test system: Mus musculus; assay: Toxicity in mouse assessed as darkened blood at 60 to 80 mg/kg, po; assay type: organism-based; conditions: in vivo
[9] = test system: Mus musculus; assay: Toxicity in mouse assessed as hypoactivity at 60 to 80 mg/kg, po; assay type: organism-based; conditions: in vivo
[10] = test system: Mus musculus; assay: Toxicity in mouse assessed as hunched posture at 60 to 80 mg/kg, po; assay type: organism-based; conditions: in vivo
[11] = Fraction unbound in mouse plasma at 60 to 80 mg/kg, po; assay type: ADME, organism-based
[12] = Cmax associated with acute adverse effect in mouse at 60 to 80 mg/kg, po; assay type: ADME, organism-based; conditions: in vivo
Summary of the method: (§1)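 Mouse tolerability studies tested multiple doses, given orally or intraperitoneally. Plasma drug concentrations were measured, including at a 15 min time point. The minimum concentration associated with adverse clinical signs or death was taken as the adverse Cmax and was converted to an unbound value.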

[13] = test system: Mus musculus; assay: fCmax associated with acute adverse effect in mouse at 60 to 80 mg/kg, po; assay type: ADME, organism-based; conditions: in vivo
Summary of the method: (§2)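 Mouse tolerability studies at multiple doses, oral or intraperitoneal. Minimum unbound plasma concentration associated with adverse effects (total Cmax converted to unbound) compared with IC50 for inhibition of MEK1 S298 phosphorylation in cells.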

[14] = biological target: Serine/threonine-protein kinase PAK 1 (Homo sapiens, UniProt Q13153); assay: Inhibition of human recombinant N-terminal 6-His-tagged PAK1 kinase domain (249 to 545 residues) expressed in Escherichia coli BL21(DE3) assessed as phosphorylation of coumarin labeled FRET peptide substrate at Ser/Thr19 preincubated for 10 mins followed by ATP addition measured after 60 mins by Z'-LYTE assay
[15] = species on record: Homo sapiens; assay: Selectivity for human recombinant N-terminal 6-His-tagged PAK1 kinase domain (249 to 545 residues) over LCK (unknown origin)
[16] = biological target: Serine/threonine-protein kinase PAK 1/PAK 2 (Homo sapiens, UniProt Q13177+Q13153); assay: Inhibition of PAK1/2 in human EBC1 cells assessed as phosphorylation of MEK1 at serine 298 after 2 hrs by HTRF assay; assay type: cell-based
[17] = Lipophilicity, log D of the compound at pH 7.4; assay type: physicochemical; conditions: buffer
[18] = Kinetic solubility of the compound at pH 7.4; assay type: physicochemical; conditions: buffer, read-out: Kinetic_solubility
[19] = Apparent permeability across apical to basolateral side in MDCK cells at 10 uM after 60 mins; assay type: ADME, cell-based, Canis lupus familiaris; conditions: dog
[20] = Efflux ratio of permeability across basolateral to apical side over apical to basolateral side in MDCK cells at 10 uM after 60 mins; assay type: ADME, cell-based, Canis lupus familiaris; conditions: dog
[21] = biological target: Serine/threonine-protein kinase PAK 2 (Homo sapiens, UniProt Q13177); assay: Inhibition of human recombinant PAK2 assessed as phosphorylation of coumarin labeled FRET peptide substrate at Ser/Thr19 preincubated for 10 mins followed by ATP addition measured after 60 mins by Z'-LYTE assay
[22] = Fraction unbound in mouse plasma at 25 to 150 mg/kg, ip; assay type: ADME, organism-based
[23] = Cmax associated with acute adverse effect in mouse at 25 to 150 mg/kg, ip; assay type: ADME, organism-based; conditions: in vivo
[24] = test system: Mus musculus; assay: fCmax associated with acute adverse effect in mouse at 25 to 150 mg/kg, ip; assay type: ADME, organism-based; conditions: in vivo
[25] = Ratio of fCmax associated with acute adverse effect in mouse at 25 to 150 mg/kg, ip to IC50 for PAK1/2-mediated phosphorylation of MEK1 at serine 298 in human EBC1 cells
[26] = test system: Mus musculus; assay: Toxicity in mouse at 100 mg/kg, ip; assay type: organism-based; conditions: in vivo
[27] = Fraction unbound in mouse plasma at 100 mg/kg, ip; assay type: ADME, organism-based
[28] = Cmax associated with acute adverse effect in mouse at 100 mg/kg, ip; assay type: ADME, organism-based; parameters: dose 100 mg/kg, route intraperitoneal; conditions: in vivo; summary of the method: as §1
[29] = test system: Mus musculus; assay: fCmax associated with acute adverse effect in mouse at 100 mg/kg, ip; assay type: ADME, organism-based; conditions: in vivo; summary of the method: as §2
[30] = Ratio of fCmax associated with acute adverse effect in mouse at 100 mg/kg, ip to IC50 for PAK1/2-mediated phosphorylation of MEK1 at serine 298 in human EBC1 cells
[31] = Fraction unbound in mouse plasma at 100 to 200 mg/kg, ip; assay type: ADME, organism-based
[32] = Cmax associated with acute adverse effect in mouse at 100 to 200 mg/kg, ip; assay type: ADME, organism-based; conditions: in vivo; summary of the method: as §1
[33] = test system: Mus musculus; assay: fCmax associated with acute adverse effect in mouse at 100 to 200 mg/kg, ip; assay type: ADME, organism-based; conditions: in vivo; summary of the method: as §2
[34] = Ratio of fCmax associated with acute adverse effect in mouse at 100 to 200 mg/kg, ip to IC50 for PAK1/2-mediated phosphorylation of MEK1 at serine 298 in human EBC1 cells
[35] = Fraction unbound in mouse plasma at 150 to 300 mg/kg, ip; assay type: ADME, organism-based
[36] = Cmax associated with acute adverse effect in mouse at 150 to 300 mg/kg, ip; assay type: ADME, organism-based; conditions: in vivo; summary of the method: as §1
[37] = test system: Mus musculus; assay: fCmax associated with acute adverse effect in mouse at 150 to 300 mg/kg, ip; assay type: ADME, organism-based; conditions: in vivo; summary of the method: as §2
[38] = Ratio of fCmax associated with acute adverse effect in mouse at 150 to 300 mg/kg, ip to IC50 for PAK1/2-mediated phosphorylation of MEK1 at serine 298 in human EBC1 cells
Summary of the method: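 Mice were dosed at multiple levels, orally or intraperitoneally, and monitored for acute adverse signs. The minimum unbound plasma Cmax associated with adverse effects was converted from total drug concentration and compared with the cellular IC50 for phospho-MEK1 S298 inhibition.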

Chain of Serine/threonine-protein kinase PAK 1 (Q13153 whole entry, the tested form may be a part): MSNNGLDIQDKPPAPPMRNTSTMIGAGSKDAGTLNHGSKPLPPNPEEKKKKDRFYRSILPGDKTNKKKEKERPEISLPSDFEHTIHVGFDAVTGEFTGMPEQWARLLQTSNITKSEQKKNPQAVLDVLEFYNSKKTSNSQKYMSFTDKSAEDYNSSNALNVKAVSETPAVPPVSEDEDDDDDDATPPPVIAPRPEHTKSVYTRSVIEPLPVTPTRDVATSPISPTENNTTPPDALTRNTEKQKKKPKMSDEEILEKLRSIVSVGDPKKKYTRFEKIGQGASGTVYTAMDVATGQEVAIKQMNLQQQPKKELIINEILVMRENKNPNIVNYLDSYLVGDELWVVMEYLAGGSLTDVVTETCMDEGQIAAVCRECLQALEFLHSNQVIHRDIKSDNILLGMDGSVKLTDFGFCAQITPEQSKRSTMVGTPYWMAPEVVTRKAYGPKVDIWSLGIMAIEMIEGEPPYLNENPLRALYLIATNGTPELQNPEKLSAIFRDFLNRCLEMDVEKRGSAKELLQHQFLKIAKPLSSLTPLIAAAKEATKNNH
Chain of Serine/threonine-protein kinase PAK 2 (Q13177 whole entry): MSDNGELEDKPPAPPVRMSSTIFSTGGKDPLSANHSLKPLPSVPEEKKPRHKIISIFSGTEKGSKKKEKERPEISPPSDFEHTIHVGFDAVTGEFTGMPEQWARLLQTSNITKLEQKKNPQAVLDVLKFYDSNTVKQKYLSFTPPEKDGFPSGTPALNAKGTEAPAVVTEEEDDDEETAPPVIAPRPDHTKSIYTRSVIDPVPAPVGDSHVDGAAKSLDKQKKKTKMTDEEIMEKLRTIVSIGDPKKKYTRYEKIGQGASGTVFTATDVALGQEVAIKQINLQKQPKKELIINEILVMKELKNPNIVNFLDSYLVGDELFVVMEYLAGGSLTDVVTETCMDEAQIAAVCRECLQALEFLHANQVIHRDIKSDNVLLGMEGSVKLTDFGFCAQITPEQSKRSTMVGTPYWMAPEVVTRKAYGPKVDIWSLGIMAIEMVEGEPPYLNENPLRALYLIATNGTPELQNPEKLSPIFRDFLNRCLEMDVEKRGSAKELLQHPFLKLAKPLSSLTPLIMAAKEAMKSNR

fraction unbound [11]: 0.017
SMILES: CCn1c(=O)c(-c2ccc(-c3cncc(C)n3)cc2Cl)cc2cnc(NCCC3CCN(C)CC3)nc21
Cmax [1]: 4 µM
fCmax [2]: 0.076 µM
Activity [3]: Toxic
Activity [4]: Toxic
Activity [5]: Toxic
Activity [6]: Toxic
Activity [7]: Toxic
Activity [8]: Toxic
Activity [9]: Toxic
Activity [10]: Toxic
Cmax [12]: 16 µM
fCmax [13]: 0.27 µM

Ki [14]: 6.3 nM
Selectivity ratio [15]: 123
IC50 [16]: 150 nM
logD [17]: 2.5
solubility kinetic [18]: 2.6 µM (≈ 1.21 µg/mL)
Papp A→B at 1 h, 10 µM [19]: 37 ×10⁻⁶ cm/s
efflux ratio at 1 h, 10 µM [20]: 0.4
Ki [21]: 21 nM
fraction unbound [22]: 0.006
SMILES: CCn1c(=O)c(-c2ccc(-n3cccc(C)c3=O)cc2Cl)cc2cnc(NC3COC3)nc21
Cmax [23]: 41 µM
fCmax [24]: 0.24 µM
Ratio [25]: 1

Ki [14]: 11 nM
IC50 [16]: 240 nM
Ki [21]: 9.5 nM
fraction unbound [27]: 0.027
SMILES: CCc1cccn(-c2ccc(-c3cc4cnc(NC)nc4n(C[C@H]4CNCCO4)c3=O)c(Cl)c2)c1=O
Activity [26]: Toxic
Cmax [28]: 28 µM
fCmax [29]: 0.76 µM
Ratio [30]: 1

Ki [14]: 372 nM
IC50 [16]: 6000 nM
Ki [21]: 940 nM
fraction unbound [31]: 0.104
SMILES: Cc1cncc(-c2ccc(-c3cc4cncnc4n(C[C@H]4CC[C@H](N)CC4)c3=O)c(Cl)c2)n1
Cmax [32]: 59 µM
fCmax [33]: 6.1 µM
Ratio [34]: 1

Ki [14]: 950 nM
IC50 [16]: 15000 nM
Ki [21]: 3670 nM
fraction unbound [35]: 0.025
SMILES: CNc1ncc2cc(-c3ccc(-n4cccc(C)c4=O)cc3C3CC3)c(=O)n(C[C@@H]3CNCCO3)c2n1
Cmax [36]: 63 µM
fCmax [37]: 1.6 µM
Ratio [38]: 1
